From ChEMBL document CHEMBL4373687, “Introducing nitrogen atoms to amidoalkylindoles: potent and selective cannabinoid type 2 receptor agonists with improved aqueous solubility” (Medchemcomm, 2019) come the findings set out here.

Series [1] has as its target T1, Cannabinoid receptor 1 (Homo sapiens, UniProt P21554). The experiment in a line: Agonist activity at human CB1-receptor expressed in CHO-K1 cells coexpressing G-alpha16 by Fluo-4-AM dye based calcium mobilization assay. To be noted: read-out: EC50. Type of series: cell-based.
The target of series [2] is T1, Cannabinoid receptor 1. Nature of the series: Agonist activity at human CB1-receptor expressed in CHO-K1 cells coexpressing G-alpha16 assessed as maximum efficacy by Fluo-4-AM dye based calcium mobilization assay relative to CP55940. Type of series: cell-based. In a few lines: (§1)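 CHO-K1 cells stably co-expressing Gα16 and human CB1 or CB2, seeded 24 h. Loaded with 2 μM fluo-4 AM in HBSS (with sulfinpyrazone, pH 7.4) at 37 °C for 45 min. Compound added and calcium fluorescence recorded (ex 485/em 525 nm). CP55940 positive control, DMSO negative control. Compounds with >50% activation at 10 μM got eight-point curves in triplicate, sigmoidal fit for EC50.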
Background: Calcium assays in cells follow changes in intracellular calcium, usually with a dye or a luminescent sensor.

Series [3] addresses T2, Cannabinoid receptor 2 (Homo sapiens, UniProt P34972). Nature of the series: Agonist activity at human CB2-receptor expressed in CHO-K1 cells coexpressing G-alpha16 by Fluo-4-AM dye based calcium mobilization assay. To be noted: read-out: EC50. The class given is functional, cell-based.
Series [4] deals with T2, Cannabinoid receptor 2. The experiment in a line: Agonist activity at human CB2-receptor expressed in CHO-K1 cells coexpressing G-alpha16 assessed as maximum efficacy by Fluo-4-AM dye based calcium mobilization assay relative to CP55940. Type of series: functional, cell-based. In a few lines: as §1
Series [5] addresses T1, Cannabinoid receptor 1. The experiment in a line: Antagonist activity at human CB1-receptor expressed in CHO-K1 cells coexpressing G-alpha16 pre-incubated for 10 mins and later treated with 100 nM CB-receptor agonist, CP55940 by Fluo-4-AM dye based calcium mobilization assay. Type of series: cell-based. The method in brief: (§2)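 CHO-K1 cells stably co-expressing Gα16 and human CB1 or CB2, loaded with 2 μM fluo-4 AM in HBSS pH 7.4 at 37 °C for 45 min. Pre-incubated with compound for 10 min at room temperature, then CP55940 added at 100 nM. Peak calcium read over 60 s (ex 485/em 525 nm). Rimonabant positive control. Actives got eight-point curves in triplicate, sigmoidal fit for IC50.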

Series [6] addresses T2, Cannabinoid receptor 2. Nature of the series: Antagonist activity at human CB2-receptor expressed in CHO-K1 cells coexpressing G-alpha16 pre-incubated for 10 mins and later treated with 100 nM CB-receptor agonist, CP55940 by Fluo-4-AM dye based calcium mobilization assay. The class given is functional, cell-based. The conditions noted are these: cho-k1. The method in brief: as §2

Series [7] has as its target T1, Cannabinoid receptor 1. Nature of the series: Agonist activity at human CB1-receptor expressed in CHO-K1 cells coexpressing G-alpha16 at 10 uM by Fluo-4-AM dye based calcium mobilization assay. Type of series: cell-based. To be noted: cho-k1, 10 µM. The method in brief:
as §1

The target in series [8] is T2, Cannabinoid receptor 2. The experiment in a line: Agonist activity at human CB2-receptor expressed in CHO-K1 cells coexpressing G-alpha16 at 10 uM by Fluo-4-AM dye based calcium mobilization assay. The class given is functional, cell-based. The method in brief:
as §1

Series [9] deals with T2, Cannabinoid receptor 2. Nature of the series: Antagonist activity at human CB2-receptor expressed in CHO-K1 cells coexpressing G-alpha16 at 10 uM pre-incubated for 10 mins and later treated with 100 nM CB-receptor agonist, CP55940 by Fluo-4-AM dye based calcium mobilization assay. The class given is functional, cell-based. In a few lines:
as §2

Series [10] has as its target T1, Cannabinoid receptor 1. Nature of the series: Antagonist activity at human CB1-receptor expressed in CHO-K1 cells coexpressing G-alpha16 at 10 uM pre-incubated for 10 mins and later treated with 100 nM CB-receptor agonist, CP55940 by Fluo-4-AM dye based calcium mobilization assay. The class given is cell-based. In a few lines: as §2
Series [11] in a line: Kinetic aqueous solubility of compound in phosphate-buffer containing 1% DMSO ultrasonicated for 10 mins at pH 7.4 by HPLC analysis. The class given is physicochemical. To be noted: pH 7.4, 10 min. The method in brief:
(§3)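 Kinetic solubility: 10 mM DMSO stock diluted into 10 mM phosphate buffer at pH 7.4 or 1.4 (final 1% DMSO). Sonicated 10 min at room temperature and filtered through a 0.22 μm PTFE filter. Concentration determined by reversed-phase C18 HPLC (275/290 nm) against a standard curve. n = 3.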

The nature of series [12]: Kinetic aqueous solubility of compound in phosphate-buffer containing 1% DMSO ultrasonicated for 10 mins at pH 1.4 by HPLC analysis. To be noted: pH 1.4, 10 min. Type of series: physicochemical. In a few lines:
as §3

Series [13] in a line: Kinetic aqueous solubility of compound in phosphate-buffer containing 1% DMSO ultrasonicated for 10 mins at pH 7.4 measured using 50-95% methanol in water as gradient for 23 mins by HPLC analysis. The class given is physicochemical. The method in brief:
(§4)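 Kinetic solubility: 10 mM DMSO stock diluted into 10 mM phosphate buffer pH 7.4 or 1.4 (final 1% DMSO), sonicated 10 min at room temperature, filtered 0.22 μm. Quantified by C18 HPLC against a standard curve. Gradient 50–95% methanol/water with trifluoroacetic acid over 23 min at 1.0 mL/min. n = 3.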

Series [14] can be described thus: Kinetic aqueous solubility of compound in phosphate-buffer containing 1% DMSO ultrasonicated for 10 mins at pH 1.4 measured using 50-95% methanol in water as gradient for 23 mins by HPLC analysis. The class given is physicochemical. The conditions noted are these: pH 1.4, 10 min. In a few lines: as §4
The nature of series [15]: Kinetic aqueous solubility of compound in phosphate-buffer containing 1% DMSO ultrasonicated for 10 mins at pH 7.4 measured using 60-95% methanol in water as gradient for 19 mins by HPLC analysis. Type of series: physicochemical. The conditions noted are these: pH 7.4, 10 min. In a few lines:
(§5)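 Kinetic solubility: 10 mM DMSO stock diluted into 10 mM phosphate buffer pH 7.4 or 1.4 (final 1% DMSO), sonicated 10 min at room temperature, filtered 0.22 μm. Quantified by C18 HPLC against a standard curve. Gradient 60–95% methanol/water with trifluoroacetic acid over 19 min at 1.0 mL/min. n = 3.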

The nature of series [16]: Kinetic aqueous solubility of compound in phosphate-buffer containing 1% DMSO ultrasonicated for 10 mins at pH 1.4 measured using 60-95% methanol in water as gradient for 19 mins by HPLC analysis. Type of series: physicochemical. To be noted: pH 1.4, 10 min. In a few lines:
as §5

A short description of series [17]: Kinetic aqueous solubility of compound in phosphate-buffer containing 1% DMSO ultrasonicated for 10 mins at pH 7.4 measured using 80-95% methanol in water as gradient for 19 mins by HPLC analysis. The class given is physicochemical. To be noted: pH 7.4, 10 min. In a few lines: (§6)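 Kinetic solubility: 10 mM DMSO stock diluted into 10 mM phosphate buffer pH 7.4 or 1.4 (final 1% DMSO), sonicated 10 min at room temperature, filtered 0.22 μm. Quantified by C18 HPLC against a standard curve. Gradient 80–95% methanol/water with trifluoroacetic acid over 19 min at 1.2 mL/min. n = 3.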

Series [18] is described as follows: Kinetic aqueous solubility of compound in phosphate-buffer containing 1% DMSO ultrasonicated for 10 mins at pH 1.4 measured using 80-95% methanol in water as gradient for 19 mins by HPLC analysis. Type of series: physicochemical. The conditions noted are these: pH 1.4, 10 min. In a few lines:
as §6

T2 sequence (P34972 whole entry): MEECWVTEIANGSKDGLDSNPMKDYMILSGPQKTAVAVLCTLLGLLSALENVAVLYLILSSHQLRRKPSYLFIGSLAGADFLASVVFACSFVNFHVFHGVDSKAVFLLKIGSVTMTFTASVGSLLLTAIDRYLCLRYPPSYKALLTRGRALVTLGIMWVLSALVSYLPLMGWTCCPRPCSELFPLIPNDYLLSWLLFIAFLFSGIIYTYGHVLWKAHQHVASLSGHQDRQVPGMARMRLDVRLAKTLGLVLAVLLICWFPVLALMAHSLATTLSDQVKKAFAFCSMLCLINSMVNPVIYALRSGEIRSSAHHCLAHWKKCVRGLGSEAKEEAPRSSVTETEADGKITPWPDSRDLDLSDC
T1 sequence (P21554 whole entry): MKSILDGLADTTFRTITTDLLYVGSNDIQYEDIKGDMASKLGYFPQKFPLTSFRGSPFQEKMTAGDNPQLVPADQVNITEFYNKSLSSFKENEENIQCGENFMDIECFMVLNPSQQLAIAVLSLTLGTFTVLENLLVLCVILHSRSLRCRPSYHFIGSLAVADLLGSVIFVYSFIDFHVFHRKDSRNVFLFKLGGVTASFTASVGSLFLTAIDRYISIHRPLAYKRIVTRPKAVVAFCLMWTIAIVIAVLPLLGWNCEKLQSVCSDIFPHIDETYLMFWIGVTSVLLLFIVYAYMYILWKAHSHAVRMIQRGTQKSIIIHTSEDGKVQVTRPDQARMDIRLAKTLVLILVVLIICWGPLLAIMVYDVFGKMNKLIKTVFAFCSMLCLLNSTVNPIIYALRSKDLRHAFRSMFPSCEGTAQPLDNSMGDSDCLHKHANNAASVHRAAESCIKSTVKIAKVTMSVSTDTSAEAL

For `CCCCCn1cc(C(=O)NC23CC4CC(CC(C4)C2)C3)c2cccnc21`, the EC50 (as a rule, the concentration needed to bring the measured effect to its halfway point) came out at 740 nM at Cannabinoid receptor 1 [1] and 32 nM at Cannabinoid receptor 2 [3]. The Emax (in general, the greatest response seen or fitted, relative to the assay's reference) was found to be 39.1% on Cannabinoid receptor 1 [2] and 79.4% at Cannabinoid receptor 2 [4]. The IC50 result on Cannabinoid receptor 1 [5] and on Cannabinoid receptor 2 [6] was “Not Active” throughout. The Activity at Cannabinoid receptor 1 [7] and at Cannabinoid receptor 2 [8] was greater than 50% each time. The inhibition (usually the change of the read-out against control, counted positive when it falls) at Cannabinoid receptor 2 [9] is less than 50%. Besides, on Cannabinoid receptor 1 [10], the inhibition at 10 µM is less than 50%.

For `CCCCCn1nc(C(=O)NC23CC4CC(CC(C4)C2)C3)c2ccccc21`, the EC50 at Cannabinoid receptor 1 [1] was 38 nM; on Cannabinoid receptor 2 [3] it was 92 nM. Also, the values for the Emax on Cannabinoid receptor 1 [2] and at Cannabinoid receptor 2 [4] were 99.6% and 58.5%, respectively. Moreover, the IC50 entry at Cannabinoid receptor 1 [5] and on Cannabinoid receptor 2 [6] was “Not Active” throughout. Also, the Activity on Cannabinoid receptor 1 [7] and on Cannabinoid receptor 2 [8] was greater than 50% each time. Besides, at Cannabinoid receptor 2 [9], the inhibition was less than 50%. Also, on Cannabinoid receptor 1 [10], the inhibition at 10 µM was less than 50%.

Consider `O=C(NC12CC3CC(CC(C3)C1)C2)c1nc2ccccc2n1CCCCCO`, for which the results for the EC50 at Cannabinoid receptor 1 [1] and on Cannabinoid receptor 2 [3] were greater than 10000 nM and 67 nM, respectively. Moreover, the Emax on Cannabinoid receptor 2 [4] is 64%. The IC50 result at Cannabinoid receptor 1 [5] and at Cannabinoid receptor 2 [6] was “Not Active” each time. Further, the Activity on Cannabinoid receptor 1 [7] was less than 50%; at Cannabinoid receptor 2 [8] it was greater than 50%. Also, the inhibition on Cannabinoid receptor 2 [9] was less than 50%. In addition, on Cannabinoid receptor 1 [10], the inhibition at 10 µM was less than 50%. In addition, the Kinetic_solubility was determined as 32.88 uM/L in series [11] and 96 uM/L in series [12]. Besides, the “log(Kinetic_solubility)” value is recorded as -4.48 in series [11] and -4.02 in [12].

For `O=C(NC12CC3CC(CC(C3)C1)C2)c1cn(CCN2CCOCC2)c2ncccc12`, the EC50 on Cannabinoid receptor 1 [1] was greater than 10000 nM; at Cannabinoid receptor 2 [3] it was 48 nM. In addition, the Emax at Cannabinoid receptor 2 [4] is 25.7%. In addition, the IC50 result at Cannabinoid receptor 1 [5] and at Cannabinoid receptor 2 [6] was “Not Active” each time. Also, the results for the Kinetic_solubility in [13] and in [14] were 69.43 uM/L and 86.6 uM/L, respectively. The “log(Kinetic_solubility)” value is recorded as -4.15 in series [13] and -4.06 in [14]. The Activity on Cannabinoid receptor 1 [7] was less than 50%; on Cannabinoid receptor 2 [8], greater than 50%. In addition, the inhibition at Cannabinoid receptor 2 [9] was less than 50%. The inhibition at 10 µM at Cannabinoid receptor 1 [10] was less than 50%.

Turning to `O=C(NC12CC3CC(CC(C3)C1)C2)c1n[nH]c2ccccc12`, the values for the EC50 at Cannabinoid receptor 1 [1] and on Cannabinoid receptor 2 [3] were 17100 nM and 86 nM, respectively. In addition, the results for the maximum response (Emax) at Cannabinoid receptor 1 [2] and on Cannabinoid receptor 2 [4] were 67.3% and 73.9%, respectively. The IC50 entry on Cannabinoid receptor 1 [5] and on Cannabinoid receptor 2 [6] was “Not Active” throughout. The Kinetic_solubility in series [15] and in series [16] was less than 10 uM/L in each case. The “log(Kinetic_solubility)” value in [15] and in series [16] was less than -5 in each case. Moreover, the Activity at Cannabinoid receptor 1 [7] and at Cannabinoid receptor 2 [8] was greater than 50% each time. On Cannabinoid receptor 2 [9], the inhibition was less than 50%. Further, at Cannabinoid receptor 1 [10], the inhibition at 10 µM was less than 50%.

For `O=C(NC12CC3CC(CC(C3)C1)C2)c1nn(CCN2CCOCC2)c2ccccc12`, the EC50 at Cannabinoid receptor 1 [1] came to 300 nM; on Cannabinoid receptor 2 [3], 58 nM. Further, the Emax came to 109% on Cannabinoid receptor 1 [2] and 85.3% at Cannabinoid receptor 2 [4]. In addition, the IC50 entry on Cannabinoid receptor 1 [5] and at Cannabinoid receptor 2 [6] was “Not Active” in each case. The Activity on Cannabinoid receptor 1 [7] and at Cannabinoid receptor 2 [8] was greater than 50% each time. Further, the inhibition on Cannabinoid receptor 2 [9] is less than 50%. For the same compound, the inhibition at 10 µM at Cannabinoid receptor 1 [10] is less than 50%.

Regarding `O=C(NC12CC3CC(CC(C3)C1)C2)c1cc2ccccc2n1CCCCO`, the results for the Kinetic_solubility in [17] and in series [18] were 23.71 uM/L and 16.77 uM/L, respectively. Further, the “log(Kinetic_solubility)” value is given as -4.63 in [17] and -4.78 in series [18].
